Calls of active or inactive are those of the source. The calls are words filed in the database; no cut-off is given here.
What was measured:
[1] = target: T1, Lysine-specific histone demethylase 1A (Homo sapiens, UniProt O60341); assay: Inhibition of recombinant LSD1 (unknown origin) using H3K4me2 as substrate by fluorescence assay
[2] = target: T1, Lysine-specific histone demethylase 1A; conditions: 1.6 uM
[3] = target: T1, Lysine-specific histone demethylase 1A; assay: Inhibition of LSD1 in human A549 cells assessed as accumulation of H3K4me1 after 96 hrs by Western blot analysis; type: cell-based
How it was run: (§1)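 A549 cells were treated with 0, 1 and 6 µM for 96 h, then lysed in RIPA buffer (50 mM Tris-HCl pH 7.5) with protease inhibitors. Lysates went through SDS-PAGE, PVDF transfer and probing for the histone mark, with ECL detection. Bands were quantified against total H3. Run at least three times; mean ± SD.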

[4] = target: T1, Lysine-specific histone demethylase 1A; assay: Inhibition of LSD1 in human A549 cells assessed as accumulation of H3K9me2 after 96 hrs by Western blot analysis; type: cell-based; how it was run: as §1
[5] = target: T1, Lysine-specific histone demethylase 1A; assay: Inhibition of LSD1 in human A549 cells assessed as accumulation of H3K9me1 up to 6 uM after 96 hrs by Western blot analysis; type: cell-based
How it was run: (§2)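 A549 cells exposed to 0, 1 or 6 µM for 96 h, lysed in RIPA buffer (pH 7.5) with protease inhibitors. Lysates (40 µg/lane) resolved by 10% or 12% SDS-PAGE and immunoblotted for H3K4me1/2 and H3K9me1/2. ECL read-out, quantified against total histone H3 loading control. At least three experiments, mean ± SD.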

[6] = target: T1, Lysine-specific histone demethylase 1A; assay: Inhibition of LSD1 in human A549 cells assessed as accumulation of H3K4me2 after 96 hrs by Western blot analysis; type: cell-based; how it was run: as §1
[7] = target: T1, Lysine-specific histone demethylase 1A; assay: Binding affinity to LSD1 in human A549 cells assessed as thermal stability by measuring temperature at 10 uM after 1 hr by thermal shift assay; type: cell-based
How it was run: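 CETSA: A549 cells (5 × 10⁵ per sample) were exposed 1 h to 10 µM compound or DMSO, washed in PBS, and resuspended in PBS with protease inhibitor. Samples were heated 3 min at the indicated temperatures (e.g. 46, 49, 52 °C), then freeze-thawed three times in liquid nitrogen. Soluble LSD1 was measured by western blot with a GAPDH control; three independent experiments.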

[8] = target: T1, Lysine-specific histone demethylase 1A; assay: Inhibition of LSD1 in human A549 cells assessed as accumulation of H3K9me1 after 96 hrs by Western blot analysis; type: cell-based; how it was run: as §1
[9] = test system: A549; assay: Up regulation of E-cadherin levels in human A549 cells up to 6 uM after 96 hrs by Western blot analysis; type: functional, cell-based
How it was run: (§3)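 A549 cells treated with 0, 1 or 6 µM for 96 h, harvested with trypsin and lysed in RIPA buffer (pH 7.5) with protease inhibitors. 40 lg protein/lane on SDS-PAGE, transferred to PVDF, probed overnight with specific primary antibodies. ECL detection, quantified against GAPDH loading control. At least three experiments, mean ± SD.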

[10] = test system: GES1; assay: Cytotoxicity against human GES-1 cells assessed as decrease in cell viability after 96 hrs by MTT assay; type: cell-based; conditions: GES1, 96 h
How it was run: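 GES-1 cells were grown in RPMI-1640 with 10% FBS at 37 °C and 5% CO₂. They were seeded at 3 × 10³ per well, left overnight, then given graded concentrations for 4 days (0.1% DMSO vehicle). MTT was added for 4 h at 37 °C, formazan dissolved in DMSO, and A570 read. Viability = (At/As) × 100% against solvent control.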

[11] = target: T2, MAO-A (Homo sapiens, UniProt P21397); assay: Inhibition of MAO-A (unknown origin) at 10 uM relative to control
T2 sequence (P21397 whole entry): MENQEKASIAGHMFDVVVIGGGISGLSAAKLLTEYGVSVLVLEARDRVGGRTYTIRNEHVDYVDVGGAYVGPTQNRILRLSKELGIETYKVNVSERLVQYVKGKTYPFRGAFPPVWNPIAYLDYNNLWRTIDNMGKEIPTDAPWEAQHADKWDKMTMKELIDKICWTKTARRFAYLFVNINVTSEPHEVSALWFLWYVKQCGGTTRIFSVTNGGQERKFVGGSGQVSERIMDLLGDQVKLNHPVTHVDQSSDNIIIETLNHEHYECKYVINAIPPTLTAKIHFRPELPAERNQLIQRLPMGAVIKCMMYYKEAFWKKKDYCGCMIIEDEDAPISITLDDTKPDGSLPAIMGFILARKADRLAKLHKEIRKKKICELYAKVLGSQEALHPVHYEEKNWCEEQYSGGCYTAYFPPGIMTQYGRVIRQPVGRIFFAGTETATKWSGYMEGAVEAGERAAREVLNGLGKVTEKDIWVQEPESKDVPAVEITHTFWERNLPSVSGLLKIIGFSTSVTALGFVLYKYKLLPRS

[12] = target: T3, MAO-B (Homo sapiens, UniProt P27338); assay: Inhibition of MAO-B (unknown origin) at 10 uM relative to control
T3 sequence (P27338 whole entry): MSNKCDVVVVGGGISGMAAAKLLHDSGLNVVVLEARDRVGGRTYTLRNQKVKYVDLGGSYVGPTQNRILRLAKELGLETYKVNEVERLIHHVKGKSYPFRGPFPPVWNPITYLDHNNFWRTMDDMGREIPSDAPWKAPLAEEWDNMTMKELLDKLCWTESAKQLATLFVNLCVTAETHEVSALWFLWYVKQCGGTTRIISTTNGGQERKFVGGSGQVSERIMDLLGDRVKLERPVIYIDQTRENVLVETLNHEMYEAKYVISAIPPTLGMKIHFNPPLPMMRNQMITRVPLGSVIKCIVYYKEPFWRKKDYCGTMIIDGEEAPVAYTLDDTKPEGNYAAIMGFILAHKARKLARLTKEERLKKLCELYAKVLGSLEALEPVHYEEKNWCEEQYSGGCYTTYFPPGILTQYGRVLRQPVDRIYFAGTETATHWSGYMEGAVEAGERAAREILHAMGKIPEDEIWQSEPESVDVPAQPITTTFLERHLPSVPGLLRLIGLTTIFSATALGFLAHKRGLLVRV

[13] = test system: A549; assay: Down regulation of N-cadherin levels in human A549 cells up to 6 uM after 96 hrs by Western blot analysis; type: functional, cell-based; how it was run: as §3
[14] = test system: A549; assay: Down regulation of snail levels in human A549 cells up to 6 uM after 96 hrs by Western blot analysis; type: functional, cell-based; how it was run: as §3
[15] = test system: A549; assay: Down regulation of slug levels in human A549 cells up to 6 uM after 96 hrs by Western blot analysis; type: functional, cell-based; how it was run: as §3
[16] = target: T3, MAO-B; assay: Inhibition of MAO-B (unknown origin) at 1 uM relative to control
[17] = target: T2, MAO-A; assay: Inhibition of MAO-A (unknown origin) at 1 uM relative to control
[18] = target: T1, Lysine-specific histone demethylase 1A; assay: Competitive inhibition of recombinant LSD1 (unknown origin) up to 1.25 uM using H3K4me2 as substrate in presence of FAD by Lineweaver-Burk plot analysis
[19] = test system: A549; assay: Up regulation of claudin-1 levels in human A549 cells up to 6 uM after 96 hrs by Western blot analysis; type: functional, cell-based; how it was run: as §3
[20] = target: T1, Lysine-specific histone demethylase 1A; assay: Inhibition of H3K4me2 binding to LSD1 in human A549 cells up to 6 uM after 96 hrs by immunoprecipitation assay; type: cell-based
How it was run: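 Co-IP: A549 cells were treated with 0 or 6 µM for 96 h, trypsinised, and lysed in IP lysis/wash buffer with protease inhibitors. LSD1 antibody was used as bait, and H3K4me2 bound to LSD1 was detected. Total cell lysate was blotted alongside with a GAPDH loading control.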

[21] = test system: A549; assay: Antimigratory activity against human A549 cells after 48 hrs by wound healing assay; type: functional, cell-based
How it was run: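 Scratch assay: cells seeded at 1 × 10⁴ per well and grown 24 h, then the monolayer was scratched with a pipette tip. Cells were then cultured 48 h in fresh medium with 1% FBS and graded compound concentrations. Wound closure was photographed under an inverted microscope. Run at least three times; mean ± SD.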

[22] = test system: A549; assay: Effect on LSD1 expression in human A549 cells up to 6 uM after 96 hrs by Western blot analysis; type: functional, cell-based; how it was run: as §3
[23] = target: T1, Lysine-specific histone demethylase 1A; assay: Reversible inhibition of recombinant LSD1 (unknown origin) assessed as recovery of enzyme activity at 40 uM measured 1 hr after 80-fold dilution
How it was run: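 Dilution assay: 2.5 µg recombinant LSD1 was preincubated 1 h at 25 °C with 40 µM compound, 1.6 µM GSK2879552 or DMSO. Aliquots were then diluted 80-fold into HRP-coupled assay solution with substrate and compared with undiluted mixtures to assess recovery of LSD1 activity.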

[24] = target: T1, Lysine-specific histone demethylase 1A; assay: Inhibition of LSD1 in human A549 cells assessed as accumulation of H3K4me2 up to 6 uM after 96 hrs by Western blot analysis; type: cell-based; how it was run: as §2
[25] = target: T1, Lysine-specific histone demethylase 1A; assay: Inhibition of LSD1 in human A549 cells assessed as accumulation of H3K9me2 up to 6 uM after 96 hrs by Western blot analysis; type: cell-based; how it was run: as §2
[26] = test system: A549; assay: Antimigratory activity against human A549 cells at 6 uM after 48 hrs by wound healing assay; type: functional, cell-based
How it was run: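 Scratch wound assay in A549 monolayers: cells seeded at 1 × 10⁴ per well, incubated 24 h, then scratched with a pipette tip. Cultured 48 h in fresh medium with 1% FBS and varying compound concentrations, then photographed under an inverted microscope. At least three independent experiments, mean ± SD.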

[27] = target: T1, Lysine-specific histone demethylase 1A; assay: Inhibition of LSD1 in human A549 cells assessed as accumulation of H3K4me1 up to 6 uM after 96 hrs by Western blot analysis; type: cell-based; how it was run: as §2

CNCCN(C)c1cc(C)nc2nc(SCc3ccccc3)nn12 was tested, and the IC50 [1] was > 50 µM.

With Cc1cc(N2CCCC(N)C2)n2nc(SCc3ccccc3)nc2n1 (stereo not drawn) the IC50 [1] was > 50 µM.

In the case of O=C(O)c1ccc(CN2CCC(CN[C@@H]3C[C@H]3c3ccccc3)CC2)cc1, the inhibition [2] is reported as “Active”.

Cc1cc(NCCN)n2nc(SCc3ccccc3)nc2n1 was tested, and the IC50 [1] was > 50 µM.

In the case of Cc1cc(N(C)CCN(C)C)n2nc(SCc3ccccc3)nc2n1, the IC50 [1] is reported as > 50 µM.

With NNc1cc(-c2ccccc2)nc2nc(SCc3ccccc3)nn12 the IC50 [1] was > 50 µM.

With Cc1cc(NCCOCCOCCN)n2nc(SCc3ccccc3)nc2n1 the IC50 [1] was > 50 µM.

With Cc1cc(NN)n2ncnc2n1 the inhibition [3] was “inactive”, the inhibition [4] was “inactive” and the inhibition [5] was “inactive”. The inhibition [6] was “inactive”, the Activity [7] was “inactive” and the IC50 [1] was > 50 µM. The inhibition [8] was “inactive”.

Work on C/C(=N\NC(=O)c1cccc(S(=O)(=O)N2CCOCC2)c1)c1cc(Cl)ccc1O yielded an IC50 [1] of 0.0243 µM.

For Cc1cc(NN)n2nc(SCc3ccccc3)nc2n1, the Activity [9] was “Active”, the IC50 [10] was > 50 µM and the inhibition at 10 µM [11] was 36%. For the same molecule, the inhibition [3] was “Dose-dependent effect”, the inhibition at 10 µM [12] was 43% and the Activity [13] was “Active”. The Activity [14] was “Active”, the Activity [15] was “Active” and the inhibition at 1 µM [16] was 15%. The inhibition at 1 µM [17] was 21%, the inhibition [4] was “Dose-dependent effect” and the inhibition [18] was “Active”. For the same molecule, the Activity [19] was “Active”, the inhibition [20] was “Active” and the inhibition [6] was “Dose-dependent effect”. The Activity [21] was “Dose-dependent effect”, the T [7] was 52 °C and the IC50 [1] was 0.882 µM. The inhibition [8] was “Dose-dependent effect”, the Activity [22] was “inactive” and the inhibition [23] was “Active”.

In the case of c1ccc([C@@H]2C[C@H]2NC2CCNCC2)cc1 (racemic), the Activity [9] is reported as “Active”, the inhibition [3] is reported as “Dose-dependent effect” and the Activity [13] is reported as “Active”. The Activity [14] was “Active”, the Activity [15] was “Active” and the inhibition [24] was “Active”. For the same molecule, the inhibition [4] was “Dose-dependent effect”, the inhibition [25] was “Active” and the inhibition [26] was “Active”. For the same molecule, the Activity [19] was “Active”, the inhibition [5] was “inactive” and the inhibition [6] was “Dose-dependent effect”. For the same molecule, the Activity [22] was “inactive” and the inhibition [27] was “Active”.

For Cc1cc(N2CCCC(NC(=O)OC(C)(C)C)C2)n2nc(SCc3ccccc3)nc2n1 (stereo not drawn), the IC50 [1] was > 50 µM.

With Cc1cc(NN)n2nc(SCc3cccc4ccccc34)nc2n1 the IC50 [1] was > 50 µM.

With Cc1cc(N)n2nc(SCc3ccccc3)nc2n1 the IC50 [1] was > 50 µM.

Source: ChEMBL document CHEMBL4400535, “Experience-based discovery (EBD) of aryl hydrazines as new scaffolds for the development of LSD1/KDM1A inhibitors” (Eur J Med Chem, 2019)
